From ChEMBL document CHEMBL2086239, “Synthesis and biological evaluation of combretastatin-amidobenzothiazole conjugates as potential anticancer agents” (Eur J Med Chem, 2012)
The source made the active and inactive calls. No cut-off for these calls is given here.

Columns and labels:
Format in all cases: functional
HCT-15 = assay: Growth inhibition of human HCT15 cells after 48 hrs by SRB assay; details: HCT-15, 48 h
In short: (§1)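 NCI 60-cell-line screen: after preliminary screening, tested at five dose concentrations on 59 human tumour lines covering leukemia, lung, colon, CNS, melanoma, ovarian, renal, prostate and breast.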

U-251 = assay: Growth inhibition of human U251cells after 48 hrs by SRB assay; details: U-251, 48 h
In short: (§2)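 NCI 60-cell-line panel, five-dose testing after preliminary screen; sulforhodamine B protein assay in DMEM with 10% FBS, 37 °C, 5% CO2, 100% humidity. Cells seeded and incubated 24 h before compound addition, then exposed 48 h. Absorbance read at 560 nm; growth percentage relative to control wells; GI50 taken as concentration giving 50% growth inhibition.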

SN12C = assay: Growth inhibition of human SN12C cells after 48 hrs by SRB assay; in short: as §2
A549 [1] = assay: Growth inhibition of human A549 cells after 48 hrs by SRB assay; details: A549, 48 h; in short: as §1
A549 [2] = assay: Cytotoxicity against human A549 cells assessed as inhibition of cell growth at 10 uM after 48 hrs by SRB assay relative to control; details: A549, 48 h, read-out: GI
In short: (§3)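 SRB protein assay in DMEM with 10% FBS at 37 °C, 5% CO2, 100% relative humidity. Cells seeded in 96-well plates, incubated 24 h, then exposed to drug at 10 µM for 48 h and processed per standard protocol. Absorbance read at 560 nm; growth percentage calculated for test wells relative to control wells.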

COLO 205 [3] = assay: Cytotoxicity against human COLO205 cells after 48 hrs assessed as inhibition of cell growth at 10 uM after 48 hrs by SRB assay relative to control; details: COLO 205, 48 h, read-out: GI; in short: as §3
OVCAR-8 = assay: Growth inhibition of human OVCAR8 cells after 48 hrs by SRB assay; details: OVCAR-8, 48 h; in short: as §1
IMR-32 = assay: Cytotoxicity against human IMR32 cells after 48 hrs assessed as inhibition of cell growth at 10 uM after 48 hrs by SRB assay relative to control; details: IMR-32, 48 h, read-out: GI; in short: as §3
CAKI-1 = assay: Growth inhibition of human Caki1 cells after 48 hrs by SRB assay; details: CAKI-1, 48 h; in short: as §1
CCRF-CEM = assay: Growth inhibition of human CCRF-CEM cells after 48 hrs by SRB assay; in short: as §1
SK-OV-3 = assay: Growth inhibition of human SKOV3 cells after 48 hrs by SRB assay; details: SK-OV-3, 48 h; in short: as §2
LOX IMVI = assay: Growth inhibition of human LOXIMVI cells after 48 hrs by SRB assay; in short: as §1
HCT-116 = assay: Growth inhibition of human HCT116 cells after 48 hrs by SRB assay; details: HCT-116, 48 h; in short: as §1
RPMI-8226 = assay: Growth inhibition of human RPMI8226 cells after 48 hrs by SRB assay; details: RPMI-8226, 48 h; in short: as §1
OVCAR-4 = assay: Growth inhibition of human OVCAR4 cells after 48 hrs by SRB assay; details: OVCAR-4, 48 h; in short: as §1
MOLT-4 = assay: Growth inhibition of human MOLT4 cells after 48 hrs by SRB assay; details: MOLT-4, 48 h; in short: as §1
PC-3 [4] = assay: Cytotoxicity against human PC3 cells after 48 hrs assessed as inhibition of cell growth at 10 uM after 48 hrs by SRB assay relative to control; details: PC-3, 48 h, read-out: GI; in short: as §3
EKVX = assay: Growth inhibition of human EKVX cells after 48 hrs by SRB assay; in short: as §1
SNB-75 = assay: Growth inhibition of human SNB75 cells after 48 hrs by SRB assay; details: SNB-75, 48 h; in short: as §2
SF-539 = assay: Growth inhibition of human SF539 cells after 48 hrs by SRB assay; details: SF-539, 48 h; in short: as §2
ACHN = assay: Growth inhibition of human ACHN cells after 48 hrs by SRB assay; in short: as §1
MDA-MB-435 = assay: Growth inhibition of human MDA-MB-435 cells after 48 hrs by SRB assay; details: MDA-MB-435, 48 h; in short: as §1
A498 = assay: Growth inhibition of human A498 cells after 48 hrs by SRB assay; details: A498, 48 h; in short: as §1
DU-145 = assay: Growth inhibition of human DU145 cells after 48 hrs by SRB assay; details: DU-145, 48 h; in short: as §1
SR = assay: Growth inhibition of human SR cells after 48 hrs by SRB assay; in short: as §2
NCI-H522 = assay: Growth inhibition of human NCI-H522 cells after 48 hrs by SRB assay; details: NCI-H522, 48 h; in short: as §1
T47D = assay: Growth inhibition of human T47D cells after 48 hrs by SRB assay; in short: as §2
SF-268 = assay: Growth inhibition of human SF268 cells after 48 hrs by SRB assay; details: SF-268, 48 h; in short: as §1
NCI-H460 = assay: Growth inhibition of human NCI-H460 cells after 48 hrs by SRB assay; details: NCI-H460, 48 h; in short: as §1
MCF7 [5] = assay: Cell cycle arrest in human MCF7 cells assessed as accumulation at G1 phase at 4 uM after 24 hrs by FACS analysis (reference value: 58.33%)
COLO 205 [6] = assay: Growth inhibition of human COLO205 cells after 48 hrs by SRB assay; details: COLO 205, 48 h; in short: as §1
OVCAR-3 = assay: Growth inhibition of human OVCAR3 cells after 48 hrs by SRB assay; details: OVCAR-3, 48 h; in short: as §1
PC-3 [7] = assay: Growth inhibition of human PC3 cells after 48 hrs by SRB assay; details: PC-3, 48 h; in short: as §1
RXF 393 = assay: Growth inhibition of human RXF393 cells after 48 hrs by SRB assay; details: RXF 393, 48 h; in short: as §1
786-0 = assay: Growth inhibition of human 786-0 cells after 48 hrs by SRB assay; in short: as §1
NCI/ADR-RES = assay: Growth inhibition of human NCI/ADR-RES cells after 48 hrs by SRB assay; in short: as §1
UACC-62 = assay: Growth inhibition of human UACC62 cells after 48 hrs by SRB assay; details: UACC-62, 48 h; in short: as §2
MCF7 [8] = assay: Cell cycle arrest in human MCF7 cells assessed as accumulation at G2/M phase at 4 uM after 24 hrs by FACS analysis (reference value: 34.88%)
SK-MEL-2 = assay: Growth inhibition of human SK-MEL-2 cells after 48 hrs by SRB assay; details: SK-MEL-2, 48 h; in short: as §2
OVCAR-5 = assay: Growth inhibition of human OVCAR5 cells after 48 hrs by SRB assay; details: OVCAR-5, 48 h; in short: as §1
HOP-62 = assay: Growth inhibition of human HOP62 cells after 48 hrs by SRB assay; details: HOP-62, 48 h; in short: as §1
Hs-578T = assay: Growth inhibition of human Hs578T cells after 48 hrs by SRB assay; in short: as §1
SW-620 = assay: Growth inhibition of human SW620 cells after 48 hrs by SRB assay; details: SW-620, 48 h; in short: as §2

SMILES: COc1ccc(/C=C\c2cc(OC)c(OC)c(OC)c2)cc1OCC(=O)Nc1nc2ccccc2s1
- GI50 (HCT-15): 48 nM
- GI50 (U-251): 48 nM
- GI50 (SN12C): 370 nM
- GI50 (A549 [1]): 340 nM
- inhibition of growth at 10 µM (A549 [2]): 44%
- inhibition of growth at 10 µM (COLO 205 [3]): 60%
- GI50 (OVCAR-8): 250 nM
- inhibition of growth at 10 µM (IMR-32): 91%
- GI50 (CAKI-1): 410 nM
- GI50 (CCRF-CEM): 78 nM
- GI50 (SK-OV-3): 340 nM
- GI50 (LOX IMVI): 67 nM
- GI50 (HCT-116): 46 nM
- GI50 (RPMI-8226): 150 nM
- GI50 (OVCAR-4): 370 nM
- GI50 (MOLT-4): 340 nM
- inhibition of growth at 10 µM (PC-3 [4]): 44%
- GI50 (EKVX): 38 nM
- GI50 (SNB-75): 46 nM
- GI50 (SF-539): 45 nM
- GI50 (ACHN): 93 nM
- GI50 (MDA-MB-435): 19 nM
- GI50 (A498): 360 nM
- GI50 (DU-145): 100 nM
- GI50 (SR): 37 nM
- GI50 (NCI-H522): 79 nM
- GI50 (T47D): 1000 nM
- GI50 (SF-268): 180 nM
- GI50 (NCI-H460): 52 nM
- Activity (MCF7 [5]): 25.94%
- GI50 (COLO 205 [6]): 2830 nM
- GI50 (OVCAR-3): 43 nM
- GI50 (PC-3 [7]): 180 nM
- GI50 (RXF 393): 50 nM
- GI50 (786-0; 786-0, 48 h): 100 nM
- GI50 (NCI/ADR-RES): 33 nM
- GI50 (UACC-62): 63 nM
- Activity (MCF7 [8]): 46%
- GI50 (SK-MEL-2): 180 nM

SMILES: COc1ccc(/C=C\c2cc(OC)c(OC)c(OC)c2)cc1OCC(=O)Nc1nc2ccc(OC(F)(F)F)cc2s1
- GI50 (HCT-15): 3230 nM
- GI50 (U-251): 3370 nM
- GI50 (SN12C): 6420 nM
- GI50 (A549 [1]): 6000 nM
- inhibition of growth at 10 µM (A549 [2]): 40%
- inhibition of growth at 10 µM (COLO 205 [3]): 41%
- GI50 (OVCAR-8): 5000 nM
- inhibition of growth at 10 µM (IMR-32): 44%
- GI50 (CAKI-1): 4600 nM
- GI50 (CCRF-CEM): 4120 nM
- GI50 (SK-OV-3): 8420 nM
- GI50 (LOX IMVI): 4770 nM
- GI50 (HCT-116): 3920 nM
- GI50 (RPMI-8226): 5830 nM
- GI50 (OVCAR-4): 5340 nM
- GI50 (MOLT-4): 4210 nM
- inhibition of growth at 10 µM (PC-3 [4]): 34%
- GI50 (EKVX): 7890 nM
- GI50 (SNB-75): 1560 nM
- GI50 (SF-539): 2280 nM
- GI50 (ACHN): 8310 nM
- GI50 (MDA-MB-435): 1930 nM
- GI50 (A498): 3610 nM
- GI50 (DU-145): 4110 nM
- GI50 (SR): 3550 nM
- GI50 (NCI-H522): 3160 nM
- GI50 (OVCAR-5): 3120 nM
- GI50 (T47D): 3950 nM
- GI50 (SF-268): 6010 nM
- GI50 (HOP-62): 7090 nM
- GI50 (NCI-H460): 4110 nM
- Activity (MCF7 [5]): 59.04%
- GI50 (COLO 205 [6]): 43300 nM
- GI50 (OVCAR-3): 3370 nM
- GI50 (PC-3 [7]): 5120 nM
- GI50 (Hs-578T): 4330 nM
- GI50 (RXF 393): 2650 nM
- GI50 (786-0): inactive
- GI50 (NCI/ADR-RES): 2700 nM
- GI50 (UACC-62): 5110 nM
- Activity (MCF7 [8]): 33.45%
- GI50 (SW-620): 5650 nM
- GI50 (SK-MEL-2): 3290 nM
